SIRT5 block = sirtuin-5 (human) deacylase inhibition. Q9NXA8. Purified SirT5, succinyl-peptide AMC, trypsin-coupled fluorescence. hit rate 1.1% among 330,000. inhibition, % at 15 µM; in the data active = inhibition above about 15%; inconclusive = no clear call, values can overlap the other calls
E-sel inducer = E-selectin induction on HUVECs. P16581. HUVEC E-selectin immunofluorescence imaging; normalized: neutral wells 0, TNF-alpha wells 100. activation, % at 7.58 µM. hit rate 0.37% among 260,000. AID 686992;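 active = mean E-selectin-positive cell signal at least 10% of the positive control, reached in at least 60% of replicates, without over 20% cell loss; inconclusive = no rule given, readout overlaps actives, possibly toxicity-flagged; inactive = the rest, including those meeting only one limit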
Target sequence (P16581 whole entry, looked up): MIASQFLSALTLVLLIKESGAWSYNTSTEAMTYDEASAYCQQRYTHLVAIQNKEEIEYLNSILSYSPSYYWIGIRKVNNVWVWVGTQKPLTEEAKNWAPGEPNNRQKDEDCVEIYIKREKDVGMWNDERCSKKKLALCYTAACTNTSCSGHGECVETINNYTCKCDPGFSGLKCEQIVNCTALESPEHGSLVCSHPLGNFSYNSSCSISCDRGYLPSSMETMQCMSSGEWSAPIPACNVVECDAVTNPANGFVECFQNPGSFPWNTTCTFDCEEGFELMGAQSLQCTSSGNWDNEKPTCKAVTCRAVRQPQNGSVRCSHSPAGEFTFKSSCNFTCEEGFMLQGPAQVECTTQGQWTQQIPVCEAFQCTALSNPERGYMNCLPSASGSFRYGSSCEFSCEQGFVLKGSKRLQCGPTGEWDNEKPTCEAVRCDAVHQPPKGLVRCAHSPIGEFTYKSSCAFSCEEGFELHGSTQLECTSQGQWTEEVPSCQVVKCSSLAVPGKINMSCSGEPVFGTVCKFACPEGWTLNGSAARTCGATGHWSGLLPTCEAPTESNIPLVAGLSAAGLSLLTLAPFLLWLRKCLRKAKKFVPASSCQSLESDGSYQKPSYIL
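Test system – human umbilical vein endothelial cells (HUVEC), E-selectin induction · Input – 3,000 HUVEC seeded per well · Buffer or medium – EGM-2, gelatin · Compound dosing – single-point compound dose · Detection – immunofluorescence imaging · Measure – percent E-selectin-positive cells · Controls – TNF-alpha high, DMSO low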
DENV2 CPE = protects cells from dengue virus 2 cytopathic effect; hit rate 1.7% among 350,000; DENV2-infected cells, cytopathic effect rescue, plate reader; AID 651640; CPE inhibition, % at 9.99 µM; in the data active = CPE inhibition above about 20%, passing the limit was not always enough; inconclusive = no clear call, values can overlap the other calls; tested in BHK-21 cells
Numbers stand for hits; 0 = inactive; ? = inconclusive; - = not tested or not shown; ! = a repeat was not active. This is a sample that favours compounds with a hit; in the whole collection about 2.8% have one here.

SMILES	SIRT5 block	E-sel inducer	DENV2 CPE
Cc1ccc(NCCCCO)cc1C	0	142	0
CN1C(=O)c2cc(NC(=O)Nc3ccc(F)cc3)ccc2OC[C@H]2O[C@@H](CC(=O)NC3CCC3)CC[C@H]21	0	0	0
O=C(CCN1CCCCC1)N[C@H]1C=C[C@@H](CC(=O)N2CCC(Cc3ccccc3)CC2)O[C@@H]1CO	0	0	0
Cc1noc(C)c1S(=O)(=O)Nc1ccc2c(c1)C(=O)N([C@H](C)CO)C[C@@H](C)[C@@H](CN(C)C(=O)c1ccccc1)OCCCC[C@H](C)O2	0	0	0
CCOc1ccc(NS(=O)(=O)c2cc(C(=O)N3CCC3)ccc2Cl)cc1	0	-	46.8
COc1cccc(NC(=O)Nc2ccc3c(c2)C(=O)N(C)C[C@H](OC)[C@@H](C)CN(CC2CC2)[C@@H](C)CO3)c1	0	0	22
O=C(O)c1cccc2cc(-c3ccccc3)oc(=O)c12	0	0	0
COc1ccc(C)cc1NC(=O)CCNC(=O)Cn1cnc2ccccc2c1=O	17.9	0	0
C/C=C/c1cnc2c(c1)C(=O)N([C@H](C)CO)C[C@H](C)[C@@H](CN(C)C(=O)C1CC1)O2	-	0	-
C[C@H](CO)N1C[C@H](C)[C@@H](CN(C)C(=O)c2ccncc2)Oc2ncc(C3=CCCCC3)cc2C1=O	0	0	0
C[C@@H]1CCCCO[C@H](CN(C)Cc2ccncc2)[C@@H](C)CN([C@@H](C)CO)C(=O)c2cc(NC(=O)Nc3ccccc3)ccc2O1	0	0	?
COc1ccc(NC(=O)Nc2ccc3c(c2)C(=O)N([C@@H](C)CO)C[C@H](C)[C@@H](CN(C)C(=O)Nc2c(C)noc2C)OCCCC[C@H](C)O3)cc1	0	0	0
CCOC(=O)CC[C@H](NC(=O)Cn1cnc2c(OCc3ccccc3)ncnc21)C(=O)OCC	0	0	27
O=C1COc2ccc(S(=O)(=O)N3CCN(c4cccc(C(F)(F)F)c4)CC3)cc2N1	0	-	0
CCc1cc(C(=O)Nc2nc(-c3ccccn3)cs2)sc1C	0	29.4	0
COc1cc(CNC(=O)Nc2nc(C(N)Cc3ccc(Cl)cc3)cs2)cc(OC)c1OC (centres undefined)	-	0	?
O=C(C[C@@H]1CC[C@@H](NS(=O)(=O)c2ccc(F)cc2)[C@@H](CO)O1)N1CCC(Cc2ccccc2)CC1	28	0	0
C[C@@H]1CN([C@@H](C)CO)C(=O)c2cccc(NC(=O)c3nc4ccccc4s3)c2O[C@H]1CN(C)Cc1ccc2c(c1)OCO2	0	0	-
Cc1noc(C)c1NC(=O)Nc1ccc2c(c1)C(=O)N([C@H](C)CO)C[C@@H](C)[C@H](CN(C)S(=O)(=O)c1ccc(Cl)cc1)O2	0	0	0
COc1ccc(NC(=O)N2C[C@@H](O)COC[C@H]3O[C@H](CC(=O)N4CCCCC4)CC[C@@H]32)cc1	0	0	0
O=C(Cc1cccnc1)N1CC2(C1)[C@H](c1ccccc1)[C@@H](CO)N2C(=O)C1CCCC1	0	0	0
COc1ccc(NC(=O)Nc2ccc3c(c2)C(=O)N([C@H](C)CO)C[C@@H](C)[C@@H](CN(C)C(=O)Cc2ccccc2)OCCCC[C@H](C)O3)cc1	0	0	0
Cc1noc(C)c1NC(=O)N(C)C[C@@H]1Oc2c(NC(=O)Nc3ccc(C(F)(F)F)cc3)cccc2C(=O)N([C@H](C)CO)C[C@@H]1C	0	0	0
COc1ccc(C(=O)N2CCN(S(=O)(=O)c3ccc(C)cc3C)CC2)cc1S(=O)(=O)N1CCOCC1	0	0	0
C[C@@H]1CN([C@H](C)CO)C(=O)c2c(c3ccccc3n2C)-c2ccccc2CO[C@@H]1CN(C)C(=O)N[C@H](C)c1ccccc1	0	0	0
SMILES	SIRT5 block	E-sel inducer	DENV2 CPE
C[C@H]1CN([C@@H](C)CO)C(=O)c2cc(NC(=O)Nc3cccc4ccccc34)ccc2O[C@@H]1CN(C)C(=O)Nc1ccc2c(c1)OCO2	0	0	22.6
CN(C)CC(=O)N[C@H]1CC[C@H](CCNC(=O)C2CCCC2)O[C@H]1CO	0	0	27
Cc1ccc(OCc2nc(-c3ccccn3)no2)cc1	16	-	0
CC(NC(=O)/C(C#N)=C/c1ccc([N+](=O)[O-])o1)c1ccccc1 (centres undefined)	0	42	0
COc1ccc(OC(=O)N(C)C[C@@H]2OCc3cn(nn3)CCCC(=O)N([C@H](C)CO)C[C@H]2C)cc1	0	0	0
COc1ccc(NC(=O)CN(C)C(=O)c2cc(S(=O)(=O)N3CCCCCC3)ccc2OC)cc1	0	0	0
C[C@H](CO)N1C[C@H](C)[C@@H](CN(C)Cc2ccccc2)OCCCC[C@H](C)Oc2ccc(NC(=O)CCC(F)(F)F)cc2C1=O	-	0	-
COCCNC(=O)C[C@H]1CC[C@@H]2[C@H](COC[C@@H](O)CN2C(=O)Nc2ccc3c(c2)OCO3)O1	0	0	0
COc1ccc2c3c(n(C)c2c1)[C@H](CO)N(C(=O)c1cccc(F)c1)CC31CN(CC2CC2)C1	0	0	0
Cc1c(Cl)cccc1NC(=O)CNC(=O)C1CC(=O)N(C2CCCC2)C1 (centres undefined)	0	0	87.8
CCCNC(=O)Nc1ccc2c(c1)C(=O)N(C)C[C@H](OC)[C@@H](C)CN(Cc1ccncc1)[C@H](C)CO2	-	0	-
Cc1nn(C)cc1NC(=O)C[C@@H]1CC[C@H]2[C@H](COc3ccc(NC(=O)NC(C)C)cc3C(=O)N2C)O1	0	0	0
C[C@@H]1CN([C@@H](C)CO)C(=O)c2cc(NS(=O)(=O)c3cccs3)ccc2O[C@@H](C)CCCCO[C@@H]1CN(C)C(=O)CCC(F)(F)F	-	0	0
COc1ccc(NC(=O)C2CCN(S(=O)(=O)c3cccc4cccnc34)CC2)cc1OC	-	-	0
COC(=O)C[C@@H]1C=C[C@@H](NS(=O)(=O)c2ccc(OC)cc2)[C@@H](CO)O1	0	0	23!
C[C@@H]1CN([C@@H](C)CO)C(=O)c2cccc(NS(C)(=O)=O)c2O[C@@H]1CN(C)C(=O)Nc1ccc(C(F)(F)F)cc1	0	-	-
Cc1noc(C)c1NC(=O)Nc1ccc2c(c1)C(=O)N([C@@H](C)CO)C[C@@H](C)[C@@H](CN(C)CC1CC1)OCCCC[C@@H](C)O2	0	0	0
COc1ccc(OCCOc2ccc(S(=O)(=O)N3CCCC3)cc2[N+](=O)[O-])cc1	27	-	0
Cc1nn(Cc2ccc(Cl)cc2)c(C)c1NC(=O)CCCn1nc(C)c([N+](=O)[O-])c1C	-	0	-
C[C@@H]1CCCCO[C@@H](CN(C)C(=O)Nc2ccc3c(c2)OCO3)[C@H](C)CN([C@@H](C)CO)C(=O)c2cc(NC(=O)NC3CCCCC3)ccc2O1	-	0	0
COc1ccc2c3c([nH]c2c1)[C@H](CO)N(C(=O)NC(C)C)CC31CCN(C(=O)c2cccnc2)CC1	0	0	0
O=C(CSc1nc(=O)[nH]c2c1CCCC2)Nc1ccc(F)cc1F	0	-	41
O=C1N[C@@H](Cc2ccccc2)[C@@H](c2ccco2)O1	45.0	0	?
CN(C)CC#Cc1ccc([C@@H]2[C@H]3CN(C(=O)Cc4cccnc4)CC(=O)N3[C@H]2CO)cc1	0	0	0
CN1C(=O)c2cc(NC(=O)c3cccc(F)c3)ccc2OC[C@@H]2O[C@@H](CC(=O)NC3CCC3)CC[C@H]21	-	0	0
C[C@@H]1CN([C@H](C)CO)S(=O)(=O)c2ccc(C#CC3CCCC3)cc2O[C@H]1CN(C)Cc1cncnc1	-	0	-
C[C@@H]1CN([C@@H](C)CO)C(=O)Cc2cc(NS(=O)(=O)c3cccs3)ccc2O[C@H]1CN(C)C(=O)Nc1ccc(F)cc1	0	30	0
Cc1ccc(-c2cnc3c(c2)C(=O)N([C@@H](C)CO)C[C@H](C)[C@H](CN(C)Cc2ccccc2C(=O)O)O3)cc1	0	-	0
COc1ccc(-c2ccc3c(c2)[C@@H]2C[C@H](N(C)C(=O)C(C)(C)C)[C@H]([C@H](C)O)C(=O)N2CC3)cc1	0	0	129.4
C[C@H]1CCCCO[C@H](CN(C)C(=O)Nc2ccc(C(F)(F)F)cc2)[C@@H](C)CN([C@@H](C)CO)C(=O)c2cc(NC(=O)Nc3ccccc3)ccc2O1	0	0	0

Screens from PubChem.
